The target in the experiment is T1, NADP-dependent malic enzyme (Homo sapiens, UniProt P48163).
T1 sequence (P48163 whole entry): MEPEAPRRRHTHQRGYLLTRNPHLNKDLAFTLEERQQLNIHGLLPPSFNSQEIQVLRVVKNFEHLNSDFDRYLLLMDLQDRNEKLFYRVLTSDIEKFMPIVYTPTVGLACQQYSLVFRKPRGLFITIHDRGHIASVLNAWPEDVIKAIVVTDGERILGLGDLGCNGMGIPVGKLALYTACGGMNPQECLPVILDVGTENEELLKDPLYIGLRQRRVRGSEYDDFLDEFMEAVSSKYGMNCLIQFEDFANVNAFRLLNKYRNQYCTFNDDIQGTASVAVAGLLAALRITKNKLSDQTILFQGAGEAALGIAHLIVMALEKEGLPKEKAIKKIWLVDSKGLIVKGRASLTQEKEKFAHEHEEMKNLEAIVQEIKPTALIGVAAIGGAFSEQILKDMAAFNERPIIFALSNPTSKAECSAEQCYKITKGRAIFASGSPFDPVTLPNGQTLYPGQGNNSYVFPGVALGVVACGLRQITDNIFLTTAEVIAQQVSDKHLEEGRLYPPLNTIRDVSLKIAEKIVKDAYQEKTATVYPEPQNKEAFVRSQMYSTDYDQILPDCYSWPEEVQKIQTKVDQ
Briefly: Inhibitory activity against cytosolic malic enzyme. An outline of the steps: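 Coupled endpoint assay. Enzyme pre-incubated with compound 45 min at room temperature in 85 mM Tris pH 7.5 containing 2 mM malic acid and 5 mM MnCl2. Reaction started with 124 µM NADP, run 30 min at room temperature, stopped with 0.5 M EDTA. NADPH formed read via MTS/PMS reduction to formazan, absorbance at 492 nm.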

Our source for the IC50 values is ChEMBL document CHEMBL1149396, “In silico design and synthesis of piperazine-1-pyrrolidine-2,5-dione scaffold-based novel malic enzyme inhibitors” (Bioorg Med Chem Lett, 2006).

In turn, `O=C1CC(N2CCN(c3ccccc3O)CC2)C(=O)N1Cc1ccccc1` (stereo not given) came in with a half-inhibitory concentration (IC50) above 20 µM.
Compound `O=C1CC(N2CCN(c3ccc(F)cc3)CC2)C(=O)N1c1ccccc1` (stereo not given) showed an IC50 of 10 µM.
In the case of `O=C1CC(N2CCN(c3ccc(O)cc3)CC2)C(=O)N1c1ccccc1` (stereo not given) it was 0.15 µM; in that of `O=C1CC(N2CCN(c3cccc(O)c3)CC2)C(=O)N1Cc1ccccc1` (stereo not given), 10 µM; in that of `O=C1CC(N2CCN(c3ccc(O)cc3)CC2)C(=O)N1Cc1ccccc1` (stereo not given), 0.45 µM.
In the case of `Cc1ccc(N2C(=O)CC(N3CCN(c4ccc(O)cc4)CC3)C2=O)cc1Cl` (stereo not given) it was 0.56 µM; in that of `COc1ccc(N2CCN(C3CC(=O)N(c4ccccc4)C3=O)CC2)cc1` (stereo not given), above 20 µM; in that of `COc1ccc(N2CCN(C3CC(=O)N(Cc4ccccc4)C3=O)CC2)cc1` (stereo not given), above 20 µM.
`O=C1CC(N2CCN(c3cccc(C(F)(F)F)c3)CC2)C(=O)N1c1ccccc1` (stereo not given) returned an IC50 of 3.15 µM.
`COc1ccc(N2CCN(C3CC(=O)N(c4cccc(Cl)c4Cl)C3=O)CC2)cc1` (stereo not given) had an IC50 above 20 µM.
